Reference: ChEMBL document CHEMBL1154411, “Determination of the primary target of a quinolone drug and the effect of quinolone resistance-conferring mutations by measuring quinolone sensitivity based on its mode of action” (Antimicrob Agents Chemother, 2007)
Active and inactive are the calls of the source. No cut-off for these calls is given here.

Assays:
[1] = molecular target: T1, DNA gyrase (Staphylococcus aureus) (UniProt P0A0K8+P20831); experiment: Induction of Staphylococcus aureus DNA gyrase-mediated negatively supercoiled Escherichia coli pBR322 DNA cleavage at 50 uM after 10 mins by gel electrophoresis; assay type: protein-complex assay
T1 sequence (P0A0K8 2-644 limits assumed): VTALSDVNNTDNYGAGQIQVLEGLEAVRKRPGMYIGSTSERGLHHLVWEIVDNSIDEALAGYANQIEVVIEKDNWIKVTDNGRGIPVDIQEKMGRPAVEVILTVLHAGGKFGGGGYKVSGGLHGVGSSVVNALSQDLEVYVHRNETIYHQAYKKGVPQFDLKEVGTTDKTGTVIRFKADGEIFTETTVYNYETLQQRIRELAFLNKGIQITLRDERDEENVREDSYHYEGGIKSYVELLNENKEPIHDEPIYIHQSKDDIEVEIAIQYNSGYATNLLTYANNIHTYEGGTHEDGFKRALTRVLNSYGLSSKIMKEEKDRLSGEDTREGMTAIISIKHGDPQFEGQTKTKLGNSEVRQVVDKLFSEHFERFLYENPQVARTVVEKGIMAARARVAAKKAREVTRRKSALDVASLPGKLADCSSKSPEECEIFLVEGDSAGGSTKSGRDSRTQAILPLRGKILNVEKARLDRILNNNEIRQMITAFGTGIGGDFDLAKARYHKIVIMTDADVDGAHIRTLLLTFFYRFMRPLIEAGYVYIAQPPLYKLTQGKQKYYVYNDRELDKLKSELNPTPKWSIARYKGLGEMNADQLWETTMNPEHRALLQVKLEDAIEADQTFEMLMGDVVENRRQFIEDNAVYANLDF
T1 sequence (P20831 whole entry partner): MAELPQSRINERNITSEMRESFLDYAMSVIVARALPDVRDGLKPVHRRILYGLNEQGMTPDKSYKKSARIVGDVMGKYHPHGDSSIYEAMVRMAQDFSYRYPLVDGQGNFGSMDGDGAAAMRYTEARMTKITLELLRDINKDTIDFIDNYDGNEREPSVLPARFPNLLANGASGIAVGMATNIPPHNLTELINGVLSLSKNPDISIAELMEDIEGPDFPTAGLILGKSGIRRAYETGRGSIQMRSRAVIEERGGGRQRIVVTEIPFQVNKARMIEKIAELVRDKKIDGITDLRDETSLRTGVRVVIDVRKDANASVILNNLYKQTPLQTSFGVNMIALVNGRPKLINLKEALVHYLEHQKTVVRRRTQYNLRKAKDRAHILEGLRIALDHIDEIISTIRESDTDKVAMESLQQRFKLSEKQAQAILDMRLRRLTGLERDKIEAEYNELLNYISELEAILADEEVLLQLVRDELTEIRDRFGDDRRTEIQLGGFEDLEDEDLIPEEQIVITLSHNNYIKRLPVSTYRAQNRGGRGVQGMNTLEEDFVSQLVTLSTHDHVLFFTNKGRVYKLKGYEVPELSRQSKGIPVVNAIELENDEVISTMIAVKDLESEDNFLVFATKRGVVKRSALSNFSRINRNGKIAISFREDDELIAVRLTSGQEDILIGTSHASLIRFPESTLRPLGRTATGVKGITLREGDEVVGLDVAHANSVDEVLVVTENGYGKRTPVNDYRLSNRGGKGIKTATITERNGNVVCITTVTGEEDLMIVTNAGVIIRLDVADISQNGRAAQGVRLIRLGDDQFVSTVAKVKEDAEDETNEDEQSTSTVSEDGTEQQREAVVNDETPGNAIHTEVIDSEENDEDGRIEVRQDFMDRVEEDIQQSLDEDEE
In short: (§1)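 Negatively supercoiled pBR322 (300 ng) incubated with titrated topoisomerase (tetramer amounts) in 50 mM Tris-HCl pH 8, 10 mM MgCl2, 10 mM DTT, 50 μg/ml BSA, 1 mM ATP, 5 μg/ml tRNA, 10 min at 37°C, with or without 50 μM norfloxacin. Trapped by 1% SDS, then EDTA/proteinase K, extracted, and run on 1.2% agarose with ethidium bromide; activity is linear DNA per enzyme amount.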

Staphylococcus aureus [2] = experiment: Induction of Staphylococcus aureus DNA topoisomerase 4-mediated Escherichia coli pBR322 DNA cleavage assessed as ratio of drug-induced DNA cleavage to spontaneous DNA cleavage at 50 uM after 10 mins by gel electrophoresis
In short: (§2)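 Quinolone sensitivity is the ratio of specific cleavage activity with 50 μM norfloxacin to the activity without it. Both come from the same pBR322 cleavage reaction: 37°C for 10 min with 1 mM ATP, then SDS/proteinase K trapping, with linear DNA resolved on ethidium-stained 1.2% agarose gels.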

Escherichia coli [3] = experiment: Sensitivity ratio for induction of Escherichia coli DNA topoisomerase 4 over DNA gyrase-mediated negatively supercoiled Escherichia coli pBR322 DNA cleavage
Escherichia coli [4] = experiment: Induction of Escherichia coli DNA gyrase-mediated negatively supercoiled Escherichia coli pBR322 DNA cleavage at 50 uM after 10 mins by gel electrophoresis; in short: as §1
Staphylococcus aureus [5] = experiment: Sensitivity ratio for induction of Staphylococcus aureus DNA topoisomerase 4 over DNA gyrase-mediated negatively supercoiled Escherichia coli pBR322 DNA cleavage
Escherichia coli [6] = experiment: Induction of Escherichia coli DNA gyrase-mediated Escherichia coli pBR322 DNA cleavage assessed as ratio of drug-induced DNA cleavage to spontaneous DNA cleavage at 50 uM after 10 mins by gel electrophoresis; in short: as §2
Staphylococcus aureus [7] = experiment: Induction of Staphylococcus aureus DNA topoisomerase 4-mediated negatively supercoiled Escherichia coli pBR322 DNA cleavage assessed as amount of linear DNA generated per unit amount of enzyme at 50 uM after 10 mins by gel electrophoresis; in short: as §1
Escherichia coli [8] = experiment: Induction of Escherichia coli DNA topoisomerase 4-mediated negatively supercoiled Escherichia coli pBR322 DNA cleavage at 50 uM after 10 mins by gel electrophoresis; in short: as §1
Escherichia coli [9] = experiment: Induction of Escherichia coli DNA topoisomerase 4-mediated Escherichia coli pBR322 DNA cleavage assessed as ratio of drug-induced DNA cleavage to spontaneous DNA cleavage at 50 uM after 10 mins by gel electrophoresis; in short: as §2
[10] = molecular target: DNA gyrase (Escherichia coli) (UniProt P0AES6+P0AES4); experiment: Induction of Escherichia coli DNA gyrase-mediated negatively supercoiled Escherichia coli pBR322 DNA cleavage assessed as amount of linear DNA generated per unit amount of enzyme at 50 uM after 10 mins by gel electrophoresis; assay type: protein-complex assay; in short: as §1
Escherichia coli [11] = experiment: (§3) Induction of Escherichia coli DNA topoisomerase 4-mediated negatively supercoiled Escherichia coli pBR322 DNA cleavage assessed as amount of linear DNA generated per unit amount of enzyme at 50 uM after 10 mins by gel electrophoresis; in short: as §1
[12] = tested on: T2, DNA topoisomerase 4 subunit A (Escherichia coli K-12), P0AFI2 [S80L]; experiment: as §3; in short: as §1
T2 sequence (whole entry): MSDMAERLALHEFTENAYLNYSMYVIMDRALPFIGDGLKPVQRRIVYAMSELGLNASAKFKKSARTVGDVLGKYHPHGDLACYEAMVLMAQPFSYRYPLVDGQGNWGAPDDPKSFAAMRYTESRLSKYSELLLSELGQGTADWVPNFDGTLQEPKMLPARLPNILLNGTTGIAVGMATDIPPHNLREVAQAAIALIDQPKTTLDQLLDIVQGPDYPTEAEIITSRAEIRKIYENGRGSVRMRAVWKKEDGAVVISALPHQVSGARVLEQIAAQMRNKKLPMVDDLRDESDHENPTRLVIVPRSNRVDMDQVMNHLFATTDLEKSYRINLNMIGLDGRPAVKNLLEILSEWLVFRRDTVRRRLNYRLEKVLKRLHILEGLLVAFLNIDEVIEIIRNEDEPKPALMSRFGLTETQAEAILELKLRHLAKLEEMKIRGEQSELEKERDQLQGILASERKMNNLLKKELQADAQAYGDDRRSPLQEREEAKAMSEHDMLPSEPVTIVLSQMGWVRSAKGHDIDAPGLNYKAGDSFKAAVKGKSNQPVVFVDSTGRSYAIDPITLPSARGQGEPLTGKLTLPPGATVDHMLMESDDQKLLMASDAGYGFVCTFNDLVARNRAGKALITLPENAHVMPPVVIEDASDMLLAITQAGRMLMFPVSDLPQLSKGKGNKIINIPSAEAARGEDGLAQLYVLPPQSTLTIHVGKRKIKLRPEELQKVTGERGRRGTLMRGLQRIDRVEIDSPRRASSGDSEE

[13] = molecular target: T1, DNA gyrase (Staphylococcus aureus); experiment: Induction of Staphylococcus aureus DNA gyrase-mediated Escherichia coli pBR322 DNA cleavage assessed as ratio of drug-induced DNA cleavage to spontaneous DNA cleavage at 50 uM after 10 mins by gel electrophoresis; assay type: protein-complex assay; in short: as §2
Escherichia coli [14] = experiment: Induction of Escherichia coli DNA topoisomerase 4 ParC […] mutant-mediated negatively supercoiled Escherichia coli pBR322 DNA cleavage assessed as amount of linear DNA generated per unit amount of enzyme at 50 uM after 10 mins by gel electrophoresis; in short: as §1
[15] = tested on: T2, DNA topoisomerase 4 subunit A (Escherichia coli K-12), P0AFI2 [S80L]; experiment: Induction of Staphylococcus aureus DNA topoisomerase 4 ParC S80L mutant-mediated Escherichia coli pBR322 DNA cleavage assessed as ratio of drug-induced DNA cleavage to spontaneous DNA cleavage at 50 uM after 10 mins by gel electrophoresis
Staphylococcus aureus [16] = experiment: Induction of Staphylococcus aureus DNA topoisomerase 4-mediated negatively supercoiled Escherichia coli pBR322 DNA cleavage at 50 uM after 10 mins by gel electrophoresis; in short: as §1

How did the Activity [1] turn out when `CCn1cc(C(=O)O)c(=O)c2cc(F)c(N3CCNCC3)cc21` was run?
The Activity was “Active”.

What about the Ratio (Staphylococcus aureus [2]) of the same molecule?
The Ratio was 24.7.

What about the Ratio (Escherichia coli [3]) of the same molecule?
The Ratio was 18.

What about the Activity (Escherichia coli [4]) of the same molecule?
Its Activity is “Active”.

What about the Ratio (Staphylococcus aureus [5]) of the same molecule?
Its Ratio is 2.5.

What about the Ratio (Escherichia coli [6]) of the same molecule?
Its Ratio is 68.4.

And the Activity (Staphylococcus aureus [7])?
Its Activity is 0.42 ng.

And the Activity (Escherichia coli [8])?
Its Activity is “Active”.

What about the Ratio (Escherichia coli [9]) of the same molecule?
Its Ratio is 3.79.

What about the Activity [10] of the same molecule?
The Activity was 0.39 ng.

And the Activity (Escherichia coli [11])?
The Activity was 0.53 ng.

And the Activity [12]?
Its Activity is 0.49 ng.

And the Ratio [13]?
Its Ratio is 10.

And the Activity (Escherichia coli [14])?
Its Activity is 0.17 ng.

What about the Ratio [15] of the same molecule?
Its Ratio is 1.96.

What about the Activity (Staphylococcus aureus [16]) of the same molecule?
The Activity was “Active”.
